# CHRM4 agonist: human M4 muscarinic receptor agonists, primary screen, CHO-K1 cells, Fluo-8 calcium fluorescence. activation, % at 3 µM. 0.14% of 360,000 active. CHO-K1 hM4/Gqi5; vehicle 0%, full acetylcholine response 100%. Muscarinic acetylcholine receptor M4 (Homo sapiens), P08173;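 active = activation above the run mean over all test wells plus 3 SD, cut at about 32% in these data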;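 also: peak over basal fluorescence ratio per well then scaled between controls; 0% = DMSO wells and 100% = acetylcholine at EC100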
# Target sequence (P08173 whole entry, looked up): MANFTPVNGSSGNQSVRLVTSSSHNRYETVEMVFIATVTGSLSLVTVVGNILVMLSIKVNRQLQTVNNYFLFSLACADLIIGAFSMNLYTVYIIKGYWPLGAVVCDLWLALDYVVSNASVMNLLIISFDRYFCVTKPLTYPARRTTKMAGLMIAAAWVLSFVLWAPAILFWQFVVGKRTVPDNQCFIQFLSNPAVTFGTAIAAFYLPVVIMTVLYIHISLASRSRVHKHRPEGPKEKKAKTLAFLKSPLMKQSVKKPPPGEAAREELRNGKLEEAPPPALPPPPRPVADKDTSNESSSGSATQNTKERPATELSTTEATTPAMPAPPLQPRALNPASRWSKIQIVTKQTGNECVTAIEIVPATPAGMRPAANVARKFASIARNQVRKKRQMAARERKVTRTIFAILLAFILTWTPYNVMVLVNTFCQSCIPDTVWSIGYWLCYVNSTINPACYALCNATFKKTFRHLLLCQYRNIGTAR
# CHRM4 PAM: human M4 muscarinic receptor positive allosteric modulators, primary screen, CHO-K1 cells, Fluo-8 calcium fluorescence; activation, % at 3 µM; CHO-K1 hM4/Gqi5, ACh EC20; 0% = ACh EC20, 100% = maximal ACh; Muscarinic acetylcholine receptor M4 (Homo sapiens), P08173; 0.4% of 360,000 active;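 active = activation above its plate's cutoff, the mean activation of sample wells plus 3 SD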
# CHRM4 antagonist: human M4 muscarinic receptor antagonists, primary screen, CHO cells, Fluo-8 calcium fluorescence; 0.73% of 360,000 active; inhibition, % at 3 µM; CHO-hM4 cells, ACh EC80;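 active = inhibition above its plate's cutoff, the mean inhibition of sample wells plus 3 SD, cut at about 27% in these data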;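 also: 0% = acetylcholine EC80 with DMSO and 100% = DMSO without agonist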
# M5 ag: human M5 muscarinic receptor agonists, primary screen, CHO-K1 cells, Fluo-8 calcium fluorescence | CHO-K1 hM5 cells; 0% DMSO wells, 100% maximal acetylcholine response | activation, % at 3 µM | 0.19% of 360,000 active;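 active = activation above the run's mean over test compounds plus 3 SD, cut at about 23% in these data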;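 also: signal is peak over basal fluorescence ratio across the kinetic read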
# M5 antag: human M5 muscarinic receptor antagonists, primary screen, CHO cells, Fluo-8 calcium fluorescence; 0.59% of 360,000 active; inhibition, % at 3 µM; AID 624040, 2012; Muscarinic acetylcholine receptor M5 (Homo sapiens), P08912; CHO-hM5 cells, ACh EC80;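 active = inhibition above a per-plate cutoff, the mean of that plate's test compounds plus 3 SD, cut at about 27% in these data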;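 also: 0% = acetylcholine EC80 with DMSO and 100% = DMSO without agonist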
# M5 PAM: human M5 muscarinic receptor positive allosteric modulators, primary screen, CHO-K1 cells, Fluo-8 calcium fluorescence; CHO-K1 hM5, ACh EC20 PAM; 0% = ACh EC20, 100% = ACh EC100; Muscarinic acetylcholine receptor M5 (Homo sapiens), P08912; activation, % at 3 µM; 0.3% of 360,000 active;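 active = activation above the run cutoff, the mean activation of all test compounds plus 3 SD, cut at about 18% in these data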
#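 System – CHO-K1 hM5 cells · Compound – 3 µM, single dose · Incubation – compound preincubation 140 s before EC20 acetylcholine addition · Technique – Fluo-8 calcium fluorescence · Measure – Max/basal fluorescence ratio as % of EC20–EC100 ACh window · Benchmarks – low control EC20 acetylcholine (0%), high control EC100 acetylcholine (100%) · Replication – singlicate, one well per test compound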
# Active calls of the source: *. Shown are actives, neighbours in structure and some others; about 1.8% of the full set was active somewhere.
SMILES,CHRM4 agonist,CHRM4 PAM,CHRM4 antagonist,M5 ag,M5 antag,M5 PAM
COc1cc(C(=O)C(=O)N2CCN(c3ccccc3)CC2)cc2ccccc12,5.1,3.5,-18.5,0.5,-18.9,18.5*
C[C@@H](N)C(=O)NC[C@H]1O[C@@H](n2cnc3c(N)ncnc32)[C@H](O)[C@@H]1O,-0.2,6.6,-5.9,1.8,4.8,-6.3
Cc1ccc(S(=O)(=O)N2Cc3ccccc3CC2C(=O)NC(C)(C)C)cc1 (centres undefined),-0.2,-1.3,-6.9,-1.0,8.0,2.2
CNC[C@H](Cc1ccccc1)NC[C@@H](Cc1cccc2ccccc12)NCCc1ccc(C)cc1,23.9,-0.9,37.5*,-2.5,1.6,-9.6
COCCNC(=O)C1CCCN(C(=O)c2csc3ccccc23)CC1 (centres undefined),0.9,1.1,-0.1,-0.2,-1.1,2.1
CN1CCN(S(=O)(=O)c2ccccc2)C(c2ccccc2)C1 (centres undefined),-0.1,1.8,5.2,-0.7,9.4,5.4
Cc1cccc(NC(=O)/C(C#N)=C/c2ccc[nH]2)c1C,3.0,0.8,-4.2,-5.2,17.8,-4.2
CC(=O)COc1cccc2ccc(/C=C/c3ccc(Br)s3)nc12,5.8,-4.3,-24.1,8.2,-9.7,22.7*
COc1cc(N=C2C(=O)N3c4c(cccc42)C(C)=CC3(C)C)cc(OC)c1,2.2,9.6,-17.2,26.8*,-10.7,4.3
CC(CNc1ccc(Cl)cc1)(CNc1ccc(Cl)cc1)[N+](=O)[O-],4.6,-1.9,-5.8,2.0,-0.1,3.7
O=c1c2ccccc2n2c(-c3cccc(Cl)c3)nnc2n1Cc1ccccc1,3.0,7.8,-6.2,0.9,-2.3,-3.1
O=C(NCCNC(=O)c1ccccn1)c1ccccc1,0.7,1.2,6.4,-0.6,11.5,1.1
CCc1nc2c(OCc3ccc(F)c(F)c3)cccn2c1N(C)C(=O)c1cccs1,-0.5,-2.0,7.4,-1.5,0.9,-5.8
OCCN1CCN(CC/C=C2/c3ccccc3Sc3ccc(C(F)(F)F)cc32)CC1,7.5,-13.4,4.2,0.8,8.7,-6.2
CC(=O)c1ccc(NC(=O)C2CCCN(S(=O)(=O)c3cccc4nonc34)C2)cc1 (centres undefined),7.8,-5.8,-2.4,-3.0,15.1,-4.2
CCN(CC(=O)Nc1ccc(NC(C)=O)cc1)C(=O)CN1C(=O)NC(C)(c2ccc3ccccc3c2)C1=O (centres undefined),1.4,26.6*,-8.1,4.2,-2.6,5.4
Cc1ccc2nc(-c3cccc(-c4cccc(Cl)c4)c3)c(NCc3ccccc3)n2c1,7.5,-10.3,28.4*,-3.0,27.9*,-31.9
CN(C)C(C)(C)C#CCCCCC#CC(C)(C)N(C)C,0.8,2.6,12.1,-0.9,7.4,0.0
COc1ccc(C)cc1Nc1n[n+](-c2ccccc2)c(-c2cc(OC)c(OC)cc2Br)s1,1.1,9.8,-13.7,-7.8,22.2,-3.4
CC(C)c1ccc(-n2c(-c3ccccc3)c[n+]3c2CCc2ccccc2-3)cc1,7.5,-20.3,28.9*,-7.6,28.9*,-13.5
S=c1[nH]ncn1/N=C/c1ccccn1,-0.2,2.5,-6.5,-0.5,-3.6,2.3
Cc1ccccc1N(Cc1nnc2n1CCCCC2)C(=O)Nc1ccccc1,0.4,27.4*,-13.9,-2.5,-7.7,2.7
CC(C)Nc1ccc(C(CC(N)=O)NC(=O)c2ccccc2)cc1[N+](=O)[O-] (centres undefined),0.8,-3.9,4.3,1.8,-4.8,1.4
CC(C)CCN1C(=O)c2ccccc2C1C(=O)NCc1cccnc1 (centres undefined),2.1,20.9*,10.4,-7.9,-9.4,2.9
O=C(CSc1nn(-c2ccccc2)c(=S)s1)Nn1cnnc1,0.2,-0.7,-7.6,0.3,-9.3,5.4
SMILES,CHRM4 agonist,CHRM4 PAM,CHRM4 antagonist,M5 ag,M5 antag,M5 PAM
COc1cc(-c2c(CCO)sc3ccccc23)cc(OC)c1OC,-0.5,3.4,-11.0,-5.3,-0.3,-9.1
COc1ccc(CCC2(C)OCC(CCCCO)O2)cc1 (centres undefined),0.4,12.2,7.2,8.1,4.3,7.0
COc1ccc(C=O)cc1COc1ccccc1F,0.1,21.1*,-4.1,-2.1,1.1,1.0
O=[N+]([O-])c1ccccc1S(=O)(=O)N1CCN(C2CCN(Cc3ccccc3)CC2)CC1,0.9,-13.7,29.1*,-8.7,16.3,-10.5
COc1cc(-c2noc(C)c2-c2ccc(N(C)C)nc2)cc(OC)c1OC,35.8*,-7.2,-3.0,36.1*,12.0,-11.6
O=[N+]([O-])c1ccc(N2CCN(C(=S)Nc3ccc(F)cc3)CC2)cc1,14.8,-10.9,3.5,8.4,12.7,-19.3
O=C(NCc1cccnc1)c1cc(C2CCCCN2C(=O)OCc2ccccc2)on1 (centres undefined),5.4,-4.2,1.1,-0.6,-0.2,-2.5
Cc1ccc(C(=O)NCCn2cc(SCC(=O)Nc3cc(C)on3)c3ccccc32)cc1,12.9,-3.7,-24.8,36.0*,1.1,-21.3
Cc1cc(N)n(-c2ccc([N+](=O)[O-])cc2)n1,3.4,9.6,-15.1,5.0,-17.7,20.1*
COc1ccccc1N/C=C/c1onc(C)c1[N+](=O)[O-],2.2,-0.7,40.2*,14.6,22.9,-12.9
CCOC(=O)CN1N=C(c2ccc(C)cc2)CCC1=O,-0.2,-2.7,5.1,-4.4,8.9,-2.3
Cc1c(CCOC(=O)c2ccc(Cl)cc2Cl)sc[n+]1CC(=O)c1ccccc1,10.5,-11.6,43.6*,-6.9,44.6*,-45.6
O=C(c1cnn2c(C(F)F)cc(C3CC3)nc12)N1CCc2ccccc2C1,10.9,-12.3,-6.3,0.4,12.1,-17.0
Cc1cccc(N2CCN(C(=O)Cn3nc(C)n4cccc4c3=O)CC2C)c1 (centres undefined),12.2,-4.4,-1.5,4.1,6.8,-7.9
Cc1cccc(N2CCN(C(=O)Cn3sc4nc(C)cc(C)c4c3=O)CC2C)c1 (centres undefined),27.6,-16.0,53.9*,13.2,16.3,-15.7
c1cc2cc(CNc3nc(NCC4CC4)nc4ccsc34)ccc2o1,10.2,-6.4,5.1,3.3,15.6,-9.6
O=c1[nH]c(C2CCN(S(=O)(=O)c3ccccc3)CC2)nc2c1nnn2Cc1ccc2c(c1)OCCO2,-1.3,-11.2,95.1*,-5.5,2.4,4.7
